The compounds below were run on CCRF-CEM (assay: In vitro growth inhibitory activity against CCRF-CEM (human lymphoblastic leukemic) cells.). Conditions: read-out: ID50 (the source's name).
Format: functional
Summary of the method: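 Human lymphoblastic leukemia CCRF-CEM cultures exposed to drug for 48 h. The value is the concentration inhibiting culture growth by 50% relative to untreated controls.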

Row | Structure (SMILES) | IC50 [nM]
1 | COc1cccc2c1C(=O)c1c(O)c3c(c(O)c1C2=O)C=C(C(C)=O)C[C@@H]3O | 10000
2 | CCCCC(=O)OCC(=O)[C@@H]1Cc2c(O)c3c(c(O)c2[C@@H](OC2CC(NC(=O)C(F)(F)F)C(O)C(C)O2)C1)C(=O)c1c(OC)cccc1C3=O (stereo partly drawn) | 4710
3 | COc1cccc2c1C(=O)c1c(O)c3c(c(O)c1C2=O)C=C(C(C)=O)CC3 | > 10000
4 | CCCCC(=O)OCC(=O)[C@]1(O)Cc2c(O)c3c(c(O)c2[C@@H](OC2CC(NC(=O)C(F)(F)F)C(O)C(C)O2)C1)C(=O)c1c(OC)cccc1C3=O (stereo partly drawn) | 230
5 | COc1cccc2c1C(=O)c1c(O)c3c(c(O)c1C2=O)C[C@@H](C(C)=O)CC3 | > 10000
6 | COc1ccc(C(OCC(=O)C2=Cc3c(O)c4c(c(O)c3[C@@H](OC3CC(NC(=O)C(F)(F)F)C(O)C(C)O3)C2)C(=O)c2c(OC)cccc2C4=O)(c2ccccc2)c2ccccc2)cc1 (stereo partly drawn) | > 5000
7 | COc1cccc2c1C(=O)c1c(O)c3c(c(O)c1C2=O)C=C(C(=O)CO)C[C@@H]3OC1CC(N)C(O)C(C)O1 (stereo partly drawn) | 2310
8 | COc1ccc(C(OCC(=O)C2=Cc3c(O)c4c(c(O)c3[C@@H](OC3CC(N)C(O)C(C)O3)C2)C(=O)c2c(OC)cccc2C4=O)(c2ccccc2)c2ccccc2)cc1 (stereo partly drawn) | > 5000
9 | CCCCC(=O)OCC(=O)C1=Cc2c(O)c3c(c(O)c2[C@@H](OC2CC(NC(=O)C(F)(F)F)C(O)C(C)O2)C1)C(=O)c1c(OC)cccc1C3=O (stereo partly drawn) | 2700
10 | COc1cccc2c1C(=O)c1c(O)c3c(c(O)c1C2=O)CC(C(C)=O)C[C@@H]3OC1CC(NC(=O)C(F)(F)F)C(O)C(C)O1 (stereo partly drawn) | 3950
11 | COc1cccc2c1C(=O)c1c(O)c3c(c(O)c1C2=O)C=C(C(C)=O)C[C@@H]3OC1CC(NC(=O)C(F)(F)F)C(O)C(C)O1 (stereo partly drawn) | 2560
12 | COc1cccc2c1C(=O)c1c(O)c3c(c(O)c1C2=O)C[C@@](O)(C(C)=O)C[C@@H]3O[C@H]1C[C@H](N)[C@H](O)[C@H](C)O1 [DAUNORUBICIN] | 40
13 | COc1cccc2c1C(=O)c1c(O)c3c(c(O)c1C2=O)C[C@@](O)(C(=O)CO)C[C@@H]3O[C@H]1C[C@H](N)[C@H](O)[C@H](C)O1 [DOXORUBICIN] | 66

— ChEMBL document CHEMBL1122048, “Adriamycin analogues. Preparation of 9,10-anhydrodaunorubicin, 9,10-anhydroadriamycin, and some related compounds” (1982)
